Assays:
Type in all cases: functional
NCI-H522 [1] = assay: Growth inhibition of human NCI-H522 cells after 48 hrs by sulforhodamine B assay; conditions: NCI-H522, 48 h
Method in brief: (§1)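 NCI 60-cell-line panel. Cells were grown in medium with 5% fetal calf serum and 2 mM L-glutamine, then preincubated 24 h in plates. Compounds were added from DMSO at five 10-fold concentrations from 100 to 0.01 µM and left on cells continuously for 48 h. Cell growth was read by sulforhodamine B protein stain. GI50 is the concentration that halves net protein increase relative to control cells.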

MOLT-4 = assay: Growth inhibition of human MOLT4 cells assessed as cell growth at 10 uM after 48 hrs by sulforhodamine B assay; conditions: MOLT-4, 48 h, read-out: Activity
T47D [2] = assay: Growth inhibition of human T47D cells after 48 hrs by sulforhodamine B assay
Method in brief: (§2)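 NCI 60-line panel. Cells were grown in medium with 5% fetal calf serum and 2 mM L-glutamine and preincubated 24 h in plates. Compound in DMSO was added at 10^-4 to 10^-8 M (five 10-fold levels), with continuous exposure for 48 h. Growth was read by SRB protein staining. GI50 is the concentration giving 50% reduction in net protein increase versus control cells.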

COLO 205 = assay: Growth inhibition of human COLO205 cells assessed as cell growth at 10 uM after 48 hrs by sulforhodamine B assay; conditions: COLO 205, 48 h, read-out: Activity
NCI-H23 [3] = assay: Growth inhibition of human NCI-H23 cells assessed as cell growth at 10 uM after 48 hrs by sulforhodamine B assay; conditions: NCI-H23, 48 h, read-out: Activity
MCF7 = assay: Growth inhibition of human MCF7 cells assessed as cell growth at 10 uM after 48 hrs by sulforhodamine B assay; conditions: MCF7, 48 h, read-out: Activity
786-0 = assay: Growth inhibition of human 786-0 cells after 48 hrs by sulforhodamine B assay; conditions: 786-0, 48 h
Method in brief: (§3)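 NCI 60-cell-line panel grown in RPMI-type medium with 5% fetal calf serum and 2 mM L-glutamine. Cells preincubated 24 h, then exposed continuously for 48 h to compound in DMSO at 10^-4 to 10^-8 M (five 10-fold levels). Growth read by SRB protein stain. GI50 is the concentration giving a 50% reduction in net protein increase relative to control cells.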

BT-549 [4] = assay: Growth inhibition of human BT549 cells assessed as cell growth at 10 uM after 48 hrs by sulforhodamine B assay; conditions: BT-549, 48 h, read-out: Activity
KM12 = assay: Growth inhibition of human KM12 cells assessed as cell growth at 10 uM after 48 hrs by sulforhodamine B assay; conditions: KM12, 48 h, read-out: Activity
LOX IMVI = assay: Growth inhibition of human LOXIMVI cells assessed as cell growth at 10 uM after 48 hrs by sulforhodamine B assay; conditions: read-out: Activity
NCI-H23 [5] = assay: Growth inhibition of human NCI-H23 cells after 48 hrs by sulforhodamine B assay; conditions: NCI-H23, 48 h; for CC50: read-out: LC50 (the source's name); method in brief: as §1
BT-549 [6] = assay: Growth inhibition of human BT549 cells after 48 hrs by sulforhodamine B assay; conditions: BT-549, 48 h; for CC50: read-out: LC50 (the source's name); method in brief: as §3
HCT-116 = assay: Growth inhibition of human HCT116 cells after 48 hrs by sulforhodamine B assay; conditions: HCT-116, 48 h; method in brief: as §3
SN12C = assay: Growth inhibition of human SN12C cells after 48 hrs by sulforhodamine B assay
Method in brief: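 Part of the NCI 60-cell-line panel. Cells were grown in 1640 medium with 5% fetal calf serum and 2 mM L-glutamine, then preincubated 24 h before compound was added. Compounds in DMSO were tested at five concentrations (100, 10, 1, 0.1, 0.01 µM) with 48 h continuous exposure. Read-out was SRB protein staining; GI50 is the concentration halving the net protein increase versus control.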

SR = assay: Growth inhibition of human SR cells assessed as cell growth at 10 uM after 48 hrs by sulforhodamine B assay; conditions: read-out: Activity
Method in brief: (§4)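 Single-dose NCI screen. Tumor lines were cultured in medium with 5% fetal calf serum and 2 mM L-glutamine, preincubated 24 h, then given compound in DMSO. After 48 h continuous exposure, cell growth was estimated by sulforhodamine B protein assay.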

K562 = assay: Growth inhibition of human K562 cells assessed as cell growth at 10 uM after 48 hrs by sulforhodamine B assay; conditions: K562, 48 h, read-out: Activity
SK-MEL-28 = assay: Growth inhibition of human SK-MEL-28 cells after 48 hrs by sulforhodamine B assay; conditions: SK-MEL-28, 48 h; for CC50: read-out: LC50 (the source's name); method in brief: as §1
SNB-19 = assay: Growth inhibition of human SNB19 cells after 48 hrs by sulforhodamine B assay; conditions: SNB-19, 48 h; for CC50: read-out: LC50 (the source's name); method in brief: as §1
CCRF-CEM = assay: Growth inhibition of human CCRF-CEM cells assessed as cell growth at 10 uM after 48 hrs by sulforhodamine B assay; conditions: read-out: Activity
NCI-H522 [7] = assay: Growth inhibition of human NCI-H522 cells assessed as cell growth at 10 uM after 48 hrs by sulforhodamine B assay; conditions: NCI-H522, 48 h, read-out: Activity
TK-10 = assay: Growth inhibition of human TK10 cells assessed as cell growth at 10 uM after 48 hrs by sulforhodamine B assay; conditions: TK-10, 48 h, read-out: Activity; method in brief: as §4
OVCAR-8 = assay: Growth inhibition of human OVCAR8 cells after 48 hrs by sulforhodamine B assay; conditions: OVCAR-8, 48 h; method in brief: as §1
OVCAR-5 = assay: Growth inhibition of human OVCAR5 cells after 48 hrs by sulforhodamine B assay; conditions: OVCAR-5, 48 h; for CC50: read-out: LC50 (the source's name); method in brief: as §1
T47D [8] = assay: Growth inhibition of human T47D cells assessed as cell growth at 10 uM after 48 hrs by sulforhodamine B assay; conditions: read-out: Activity; method in brief: as §4
SW-620 = assay: Growth inhibition of human SW620 cells after 48 hrs by sulforhodamine B assay; conditions: SW-620, 48 h; for CC50: read-out: LC50 (the source's name); method in brief: as §2
[9] = Growth inhibition of human Hs 578T cells after 48 hrs by sulforhodamine B assay; method in brief: as §3
Rattus norvegicus = assay: Antiinflammatory activity in Wistar rat assessed as inhibition of carrageenan-induced paw edema at 0.05 mmol/kg, po administered 30 mins prior challenge measured after 5 hrs
Method in brief: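 Wistar rats of either sex, 150–175 g, fasted 16 h, 6 per group. Dosed orally at 0.05 mmol/kg, suspended in 1% CMC in water (10 ml/kg). 30 min later, 0.1 ml of 1% carrageenan in saline injected subplantar into the left hind paw. Paw volume read by plethysmometer at 0, 3 and 5 h. % inhibition = (1 − Vt/Vc) × 100 against the vehicle group.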

Cc1ccc(C2=NN(c3ccc(S(C)(=O)=O)cc3)C(=O)CC2)cc1
GI50 (NCI-H522 [1]): 0.22 µM
LC50 (concentration killing 50% of starting cells) (NCI-H522 [1]): > 100 µM
TGI (NCI-H522 [1]): 1 µM
growth at 10 µM (MOLT-4): 20.1%
GI50 (T47D [2]): 2.08 µM
LC50 (T47D [2]): > 100 µM
TGI (T47D [2]): > 100 µM
growth at 10 µM (COLO 205): 4.23%
growth at 10 µM (NCI-H23 [3]): -19.6%
growth at 10 µM (MCF7): 16.2%
GI50 (786-0): 5.78 µM
LC50 (786-0): > 100 µM
TGI (786-0): > 100 µM
growth at 10 µM (BT-549 [4]): 11.3%
growth at 10 µM (KM12): 35%
growth at 10 µM (LOX IMVI): 33.7%
GI50 (NCI-H23 [5]): 2.5 µM
TGI (NCI-H23 [5]): > 100 µM
CC50 (NCI-H23 [5]): > 100 µM
GI50 (BT-549 [6]): 0.6 µM
TGI (BT-549 [6]): > 100 µM
CC50 (BT-549 [6]): > 100 µM
GI50 (HCT-116): 0.41 µM
LC50 (concentration killing 50% of cells) (HCT-116): > 100 µM
TGI (HCT-116): > 100 µM
LC50 (SN12C): > 100 µM
growth at 10 µM (SR): 4.47%
growth at 10 µM (K562): 11.7%
GI50 (SK-MEL-28): 0.66 µM
TGI (SK-MEL-28): > 100 µM
CC50 (SK-MEL-28): > 100 µM
GI50 (SNB-19): 1.25 µM
TGI (SNB-19): > 100 µM
CC50 (SNB-19): > 100 µM
growth at 10 µM (CCRF-CEM): 14.9%
growth at 10 µM (NCI-H522 [7]): 12.8%
growth at 10 µM (TK-10): 67%
GI50 (OVCAR-8): 0.74 µM
LC50 (OVCAR-8): > 100 µM
TGI (OVCAR-8): > 100 µM
GI50 (OVCAR-5): 3.69 µM
TGI (OVCAR-5): > 100 µM
CC50 (OVCAR-5): > 100 µM
growth at 10 µM (T47D [8]): 32.7%
GI50 (SW-620): 0.34 µM
TGI (SW-620): > 100 µM
CC50 (SW-620): > 100 µM
GI50 [9]: 0.46 µM
LC50 (concentration giving 50% net cell kill) [9]: > 100 µM
inhibition in vivo at 50 µmol/kg (Rattus norvegicus): 60.5%

CCc1ccc(C2=NN(c3ccc(S(C)(=O)=O)cc3)C(=O)CC2)cc1
GI50 (NCI-H522 [1]): 0.33 µM
LC50 (concentration killing 50% of starting cells) (NCI-H522 [1]): > 100 µM
TGI (NCI-H522 [1]): 8.37 µM
growth at 10 µM (MOLT-4): 15.3%
GI50 (T47D [2]): 4.4 µM
LC50 (T47D [2]): > 100 µM
TGI (T47D [2]): 93.3 µM
growth at 10 µM (COLO 205): 22.5%
growth at 10 µM (NCI-H23 [3]): -4.83%
growth at 10 µM (MCF7): 26%
GI50 (786-0): 5.13 µM
LC50 (786-0): > 100 µM
TGI (786-0): 80.3 µM
growth at 10 µM (BT-549 [4]): 21.9%
growth at 10 µM (KM12): 17.3%
growth at 10 µM (LOX IMVI): 35%
GI50 (NCI-H23 [5]): 3.19 µM
TGI (NCI-H23 [5]): > 100 µM
CC50 (NCI-H23 [5]): > 100 µM
GI50 (BT-549 [6]): 0.96 µM
TGI (BT-549 [6]): 35.6 µM
CC50 (BT-549 [6]): > 100 µM
GI50 (HCT-116): 0.73 µM
LC50 (concentration killing 50% of cells) (HCT-116): > 100 µM
TGI (HCT-116): > 100 µM
GI50 (SN12C): 4.81 µM
LC50 (SN12C): > 100 µM
TGI (SN12C): > 100 µM
growth at 10 µM (SR): 4.42%
growth at 10 µM (K562): 10.4%
GI50 (SK-MEL-28): 1.84 µM
TGI (SK-MEL-28): > 100 µM
CC50 (SK-MEL-28): > 100 µM
GI50 (SNB-19): 0.13 µM
TGI (SNB-19): > 100 µM
CC50 (SNB-19): > 100 µM
growth at 10 µM (CCRF-CEM): 15.3%
growth at 10 µM (NCI-H522 [7]): -1.27%
growth at 10 µM (TK-10): 71.1%
GI50 (OVCAR-8): 3.25 µM
LC50 (OVCAR-8): > 100 µM
TGI (OVCAR-8): > 100 µM
GI50 (OVCAR-5): 8.51 µM
TGI (OVCAR-5): > 100 µM
CC50 (OVCAR-5): > 100 µM
growth at 10 µM (T47D [8]): 41.4%
GI50 (SW-620): 43.1 µM
TGI (SW-620): > 100 µM
CC50 (SW-620): > 100 µM
GI50 [9]: 0.83 µM
LC50 (concentration giving 50% net cell kill) [9]: > 100 µM
TGI [9]: 6.89 µM
inhibition in vivo at 50 µmol/kg (Rattus norvegicus): 65.7%

O=c1[nH]cc(F)c(=O)[nH]1 [FLUOROURACIL]
GI50 (NCI-H522 [1]): 7.27 µM
GI50 (T47D [2]): 8.12 µM
GI50 (786-0): 0.72 µM
GI50 (NCI-H23 [5]): 0.33 µM
GI50 (BT-549 [6]): 10.6 µM
GI50 (HCT-116): 0.22 µM
GI50 (SN12C): 0.49 µM
GI50 (SK-MEL-28): 1.03 µM
GI50 (SNB-19): 3.81 µM
GI50 (OVCAR-8): 1.74 µM
GI50 (OVCAR-5): 10.9 µM
GI50 (SW-620): 0.92 µM
GI50 [9]: 9.77 µM

From ChEMBL document CHEMBL2417474, “Synthesis, antiproliferative and anti-inflammatory activities of some novel 6-aryl-2-(p-(methanesulfonyl)phenyl)-4,5-dihydropyridazi-3(2H)-ones” (Eur J Med Chem, 2013)
